The source made the active and inactive calls.
What was measured:
[1] = system: P388; assay: Antitumor activity against mouse P388 cells allografted in mouse assessed as disease cure at 300 mg/kg, ip on day 1, 5 and 9 measured up to 60 days; format: functional, organism-based; design: dose 300 mg/kg
Summary of the method: (§1)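 BDF1 or CDF1 mice inoculated ip with ascitic P388 leukemia cells, dosed ip on days 1, 5 and 9. Deaths recorded for 60 days; "cures" taken as number of survivors/total at 60 days.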

[2] = system: P388; assay: Antitumor activity against mouse P388 cells allografted in mouse assessed as increase of median life span at 300 mg/kg, ip on day 1, 5 and 9 measured up to 60 days relative to control; format: functional; conditions: route intraperitoneal
Summary of the method: (§2)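 BDF1 or CDF1 mice inoculated ip with ascitic P388 leukemia cells. Dosing ip on days 1, 5 and 9. Deaths recorded for 60 days; % increase in median life span over controls. "Cures" are survivors/total at 60 days.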

[3] = system: L5178Y; assay: Ratio of adriamycin to compound for inhibition of DNA synthesis in mouse L5178Y cells; format: functional
[4] = Toxicity in […] assessed as maximum tolerated dose administered as single dose; format: organism-based, P388; conditions: mouse, in vivo, ip
[5] = Therapeutic index, ratio of MTD for mouse P388 cells allografted ip dosed mouse to MED for mouse P388 cells allografted in ip dosed mouse administered as once each 4 days for 3 total injection; format: organism-based; conditions: in vivo, read-out: TI
Summary of the method: (§3)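 Therapeutic index is MTD/MED for ip dosing, either single or once every 4 days ×3. MTD is the 10% lethal dose in normal mice over 21 days. MED is the dose giving a 40% life-span increase in P388-bearing mice. Both come from log dose-response regression lines.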

[6] = Toxicity in […] assessed as maximum tolerated dose administered as once each 4 days for 3 total injection; format: organism-based, P388; conditions: mouse, in vivo, ip
[7] = system: P388; assay: Antitumor activity against mouse P388 cells allografted in mouse assessed as increase of median life span at 1.6 mg/kg, ip on day 1, 5 and 9 measured up to 60 days relative to control; format: functional; conditions: route intraperitoneal; summary of the method: as §2
[8] = system: P388; assay: Antitumor activity against mouse P388 cells allografted in ip dosed mouse assessed as minimum effective dose administered as single dose; format: functional; conditions: read-out: MED
Summary of the method: (§4)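 Drug given ip to P388 tumor-bearing mice, either once as a single dose or once each 4 days for three injections. Minimum effective dose defined as the dose giving 40% increase in life span over control, read from regression lines of log dose-response data.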

[9] = system: L5178Y; assay: Ratio of adriamycin to compound for inhibition of RNA synthesis in mouse L5178Y cells; format: functional
[10] = system: P388; assay: Antitumor activity against mouse P388 cells allografted in ip dosed mouse assessed as minimum effective dose administered as once each 4 days for 3 total injection; format: functional; conditions: 96 h, read-out: MED; summary of the method: as §4
[11] = Therapeutic index, ratio of MTD for mouse P388 cells allografted ip dosed mouse to MED for mouse P388 cells allografted in ip dosed mouse administered as single dose; format: organism-based; conditions: in vivo, read-out: TI; summary of the method: as §3
[12] = system: B16; assay: Antitumor activity against mouse B16 cells allografted in BDF1 mouse assessed as increase of median life span at 0.8 mg/kg, ip on day 1 to 9 measured up to 80 days relative to control; format: functional; conditions: route intraperitoneal
Summary of the method: (§5)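 BDF1 mice implanted ip with a homogenate from 0.05 g of B16 tumor. Test agent given ip on days 1-9. Deaths recorded for 80 days. Result is % increase in median life span over untreated controls. "Cures" are survivors/total at 80 days.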

[13] = system: P388; assay: Antitumor activity against mouse P388 cells allografted in ip dosed mouse assessed as dose providing 40% increase in life span administered as once each 4 days for 3 total injection; format: functional
Summary of the method: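 P388 tumor-bearing mice dosed ip, either once as a single dose or once every 4 days for three injections. It was read from regression lines of log dose-response data.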

[14] = system: Lewis lung carcinoma cell line; assay: Antitumor activity against mouse LLC cells subcutaneously implanted in mouse; format: functional, cell-based
[15] = system: Lewis lung carcinoma cell line; assay: Antitumor activity against mouse LLC cells intravenously implanted in mouse; format: functional, cell-based
[16] = system: P388; assay: Antitumor activity against mouse P388 cells allografted in mouse assessed as increase of median life span at 50 mg/kg, ip on day 1, 5 and 9 measured up to 60 days relative to control; format: functional; conditions: route intraperitoneal; summary of the method: as §2
[17] = system: P388; assay: Antitumor activity against mouse P388 cells allografted in mouse assessed as disease cure at 50 mg/kg, ip on day 1, 5 and 9 measured up to 60 days; format: functional, organism-based; design: dose 50 mg/kg; summary of the method: as §1
[18] = system: B16; assay: Antitumor activity against mouse B16 cells allografted in BDF1 mouse assessed as increase of median life span at 25 mg/kg, ip on day 1 to 9 measured up to 80 days relative to control; format: functional; conditions: route intraperitoneal; summary of the method: as §5
[19] = system: B16; assay: Antitumor activity against mouse B16 cells allografted in BDF1 mouse assessed as disease cure at 25 mg/kg, ip on day 1 to 9 measured up to 80 days; format: functional, organism-based; design: dose 25 mg/kg
Summary of the method: (§6)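 BDF1 mice implanted ip with homogenate from 0.05 g of B16 tumor, then dosed ip on days 1-9. Deaths recorded for 80 days; "cures" scored as survivors/total at 80 days.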

[20] = system: P388; assay: Antitumor activity against mouse P388 cells allografted in mouse assessed as increase of median life span at 3.1 mg/kg, ip on day 1, 5 and 9 measured up to 60 days relative to control; format: functional; conditions: route intraperitoneal
Summary of the method: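 BDF or CDF1 mice injected ip with ascitic leukemia cells, then dosed ip on days 1, 5 and 9. Deaths recorded for 60 days. Read-outs: percent increase in median life span over controls, and "cures" as survivors/total at 60 days.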

[21] = system: B16; assay: Antitumor activity against mouse B16 cells allografted in BDF1 mouse assessed as disease cure at 3.1 mg/kg, ip on day 1 to 9 measured up to 80 days; format: functional, organism-based; design: dose 3.1 mg/kg; summary of the method: as §6
[22] = system: P388; assay: Antitumor activity against mouse P388 cells allografted in mouse assessed as increase of median life span at 6.2 mg/kg, ip on day 1, 5 and 9 measured up to 60 days relative to control; format: functional; conditions: route intraperitoneal; summary of the method: as §2
[23] = system: B16; assay: Antitumor activity against mouse B16 cells allografted in BDF1 mouse assessed as increase of median life span at 3.1 mg/kg, ip on day 1 to 9 measured up to 80 days relative to control; format: functional; conditions: route intraperitoneal; summary of the method: as §5
[24] = system: P388; assay: Antitumor activity against mouse P388 cells allografted in mouse assessed as disease cure at 6.2 mg/kg, ip on day 1, 5 and 9 measured up to 60 days; format: functional, organism-based; design: dose 6.2 mg/kg; summary of the method: as §1
[25] = system: P388; assay: Antitumor activity against mouse P388 cells allografted in mouse assessed as increase of median life span at 12.5 mg/kg, ip on day 1, 5 and 9 measured up to 60 days relative to control; format: functional; conditions: route intraperitoneal; summary of the method: as §2
[26] = system: B16; assay: Antitumor activity against mouse B16 cells allografted in BDF1 mouse assessed as increase of median life span at 50 mg/kg, ip on day 1 to 9 measured up to 80 days relative to control; format: functional; conditions: route intraperitoneal; summary of the method: as §5
[27] = system: B16; assay: Antitumor activity against mouse B16 cells allografted in BDF1 mouse assessed as disease cure at 50 mg/kg, ip on day 1 to 9 measured up to 80 days; format: functional, organism-based; design: dose 50 mg/kg; summary of the method: as §6
[28] = system: B16; assay: Antitumor activity against mouse B16 cells allografted in BDF1 mouse assessed as increase of median life span at 6.2 mg/kg, ip on day 1 to 9 measured up to 80 days relative to control; format: functional; conditions: route intraperitoneal; summary of the method: as §5

## C[N+](C)(C)CCNc1ccc(NCC[N+](C)(C)C)c2c1C(=O)c1ccccc1C2=O
[1]
  Activity: inactive
[2]
  ILS at 300 mg/kg: 0%

## Cl.Cl.O=C1c2c(O)ccc(O)c2C(=O)c2c(NCCNCCO)ccc(NCCNCCO)c21 [MITOXANTRONE HYDROCHLORIDE]
[3]
  Ratio: 4
[4]
  MTD: 4.2 mg/kg
[5]
  selectivity ratio at 96 h: 148
[6]
  MTD at 96 h: 3.4 mg/kg
[7]
  ILS at 1.6 mg/kg: > 500%
[8]
  minimal effective dose: 0.15 mg/kg
[9]
  Ratio: 7
[10]
  minimal effective dose: 0.023 mg/kg
[11]
  selectivity ratio: 28
[12]
  ILS at 0.8 mg/kg: > 272%
[13]
  Activity: 300 mg/kg

## O=C1c2c(O)ccc(O)c2C(=O)c2c(NCCNCCO)ccc(NCCNCCO)c21
[14]
  Activity: inactive
[15]
  Activity: inactive

## CN(C)CCCNc1ccc(NCCCN(C)C)c2c1C(=O)c1c(O)ccc(O)c1C2=O
[16]
  ILS at 50 mg/kg: 29%
[17]
  Activity: inactive
[18]
  ILS at 25 mg/kg: 25%
[19]
  Activity: inactive

## CN(C)CCNc1ccc(NCCN(C)C)c2c1C(=O)c1ccc(O)c(O)c1C2=O
[16]
  ILS at 50 mg/kg: 57%
[17]
  Activity: inactive
[18]
  ILS at 25 mg/kg: 60%

## NCCNc1ccc(NCCN)c2c1C(=O)c1c(O)ccc(O)c1C2=O
[20]
  ILS at 3.1 mg/kg: 173%

## CNCCNc1ccc(NCCNC)c2c1C(=O)c1c(O)ccc(O)c1C2=O
[21]
  Activity: inactive
[22]
  ILS at 6.2 mg/kg: 118%
[23]
  ILS at 3.1 mg/kg: 210%
[24]
  Activity: inactive

## CC(O)CNCCNc1ccc(NCCNCC(C)O)c2c1C(=O)c1c(O)ccc(O)c1C2=O (stereo not given)
[23]
  ILS at 3.1 mg/kg: 240%
[25]
  ILS at 12.5 mg/kg: 255%

## O=C1c2c(O)ccc(O)c2C(=O)c2c(NCCN3CCCCC3)ccc(NCCN3CCCCC3)c21
[26]
  ILS at 50 mg/kg: 0%
[1]
  Activity: inactive
[27]
  Activity: inactive
[2]
  ILS at 300 mg/kg: 40%

## O=C1c2c(O)ccc(O)c2C(=O)c2c(NCCNCCCO)ccc(NCCNCCCO)c21
[28]
  ILS at 6.2 mg/kg: 357%
[25]
  ILS at 12.5 mg/kg: 191%

Source: ChEMBL document CHEMBL3244336, “Antitumor agents. 1. 1,4-Bis[(aminoalkyl)amino]-9,10-anthracenediones” (J Med Chem, 1979)
